Screening results as filed in PubChem BioAssay.
MBD2 inh: inhibitors of human MBD2 binding to methylated oligonucleotide; 0.31% of 370,000 active; TR-FRET; inhibition, % at 4.4 µM; in the data active = inhibition above about 13%
ASAP1 GAP inh: ASAP1 ArfGAP inhibition. ASAP1-stimulated ARF1 GTP hydrolysis, GDP FP detection. inhibition, % at 16.5 µM. 0.19% of 360,000 active; in the data active = inhibition above about 25%;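 note: 0% = vehicle with enzyme and substrate and 100% = no enzyme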
Target sequence (Q9ULH1 325-724 limits assumed): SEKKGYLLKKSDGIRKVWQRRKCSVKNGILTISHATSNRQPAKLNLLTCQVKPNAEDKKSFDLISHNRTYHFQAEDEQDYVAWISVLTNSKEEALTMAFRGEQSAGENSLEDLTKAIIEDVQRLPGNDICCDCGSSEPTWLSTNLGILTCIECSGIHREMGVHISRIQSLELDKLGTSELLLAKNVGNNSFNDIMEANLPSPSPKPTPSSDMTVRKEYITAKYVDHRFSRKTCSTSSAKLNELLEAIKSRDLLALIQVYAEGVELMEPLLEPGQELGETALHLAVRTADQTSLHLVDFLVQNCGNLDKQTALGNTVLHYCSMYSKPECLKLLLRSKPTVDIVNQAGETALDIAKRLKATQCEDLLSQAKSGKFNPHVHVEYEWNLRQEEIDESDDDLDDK
ARFGAP1 inh: rat ARFGAP1 inhibition. Q62848. Arfgap1-stimulated ARF1 GTP hydrolysis, GDP FP detection. inhibition, % at 16.5 µM. 0.26% of 360,000 active;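 active = inhibition above a per-plate limit, mean inhibition of low control wells plus 3 SD, cut at about 25% in these data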;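 note: 0% = DMSO wells with enzyme and 100% = wells lacking Arfgap1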
Target sequence (Q62848 1-136 limits assumed): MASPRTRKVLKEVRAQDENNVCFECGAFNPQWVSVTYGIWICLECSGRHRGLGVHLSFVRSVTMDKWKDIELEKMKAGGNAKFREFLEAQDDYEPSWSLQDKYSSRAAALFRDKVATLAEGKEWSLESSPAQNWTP
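Assay system: Rat Arfgap1 GAP domain (His6, aa 1-136), purified enzyme | Buffer or medium: HEPES 25 mM pH 7.5, NaCl 150 mM, MgCl2, DTT | Schedule: GTP hydrolysis reaction 2 h at 25 °C | Signal: FP of antibody-bound GDP Alexa 633 tracer, ex 620/em 688 nm | Measure: Percent inhibition of Arfgap1-stimulated GTP hydrolysis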
TCR CD3 inh: blocks the human TCR-CD3 interaction; AID 651800; TAMRA-labeled TCR probe fluorescence, biochemical; 0.37% of 360,000 active; inhibition, % at 9.4 µM; in the data active = inhibition above about 19%;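 note: recombinant mutant TCR 2C K166C tagged with TAMRA read by polarization; 0% = receptor in buffer alone and 100% = receptor with positive control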
LEDGF integ inh: blocks HIV-1 LEDGF/p75-dependent DNA integration | TR-FRET IN-LEDGF/p75 DNA integration, Eu/Cy5 | inhibition, % at 3.7 µM | 0.64% of 370,000 active;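 active = inhibition above the screen-wide mean plus 3 SD, cut at about 13% in these data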;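 note: signal is the Cy5 over europium emission ratio at 671 and 618 nm; 0% = plate median of compound wells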
UHRF1 binding: blocks human UHRF1 binding to methylated DNA; AID 687016; 0.75% of 370,000 active; UHRF1 binding to methylated oligo, TR-FRET; Q96T88; inhibition, % at 4.4 µM; in the data active = inhibition above about 21%;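 note: UHRF1 SRA domain binding a hemimethylated CpG hairpin DNA probe; 0% = median of test compound wells and 100% = reference inhibitor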
ASAP1 inh confirm: confirmation of human ASAP1 inhibitors | shares compounds with ASAP1 GAP inh | ASAP1-stimulated Arf1 GTPase, GDP fluorescence polarization | inhibition, % at 16.5 µM | 37% of 620 active | AID 624431;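 active = mean inhibition over triplicates exceeds the hit threshold derived for the earlier primary screening run, cut at about 25% in these data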
* = called active by the depositor; x = no result given. Most compounds without a hit are left out; they make up all but 2% or so of the library.

SMILES	MBD2 inh	ASAP1 GAP inh	ARFGAP1 inh	TCR CD3 inh	LEDGF integ inh	UHRF1 binding	ASAP1 inh confirm
COc1ccc(-c2sc3cc(OC)c(OC)cc3c2C#CC(C)(C)O)cc1	6.3	-8.7	-14.3	2.0	0.0	12.5	x
COc1ccccc1Cc1c(-c2ccc(OC)c(OC)c2)nc2ccc(C)cn12	2.9	3.9	-12.4	-9.4	-0.8	14.5	x
CNC(=S)N(CCc1c(C)[nH]c2ccc(C)cc12)Cc1cccs1	-3.9	26.1*	9.7	-5.5	4.5	1.8	20.7
CC(C)CN1CC(Br)C(=O)NC1=O (configuration not stated)	4.7	7.3	-3.1	1.2	1.6	-2.5	x
O=C(COC(=O)c1ccc(O)cc1O)NC1CCS(=O)(=O)C1 (configuration not stated)	-2.0	8.6	-1.5	-4.3	-9.6	1.1	x
OCCCNc1cc(-c2ccnc(Nc3cccc(Cl)c3)n2)ccn1	-3.9	26.6*	9.7	2.0	-0.2	-2.5	18.5
CN(C(=O)COc1ccc2ccc(=O)oc2c1)C1CCS(=O)(=O)C1 (configuration not stated)	-0.1	27.9*	4.5	1.8	-2.0	2.9	5.8
COc1cc(OC)cc(C(=O)Nc2nc3ccccc3[nH]2)c1	3.0	13.0	1.2	4.3	1.6	-3.5	x
COc1cc(C2C3=C(COC3=O)Oc3cc4c(cc32)OCO4)cc(OC)c1OC (configuration not stated)	2.3	-1.0	14.4	-3.0	-1.8	0.1	x
CCOC(=O)C1CCN(c2c(C(=O)c3ccccc3)cnc3ccc(CC)cc23)CC1	6.5	-10.6	-10.8	-9.9	2.2	0.8	x
COCCNc1nc(C)c(C(C)=O)s1	4.6	26.1*	-6.8	9.5	-0.1	-0.6	3.2
CCn1nc(C)c(NC(=O)Nc2cccc(Cl)c2Cl)c1C	-0.1	6.9	9.6	4.1	2.7	1.3	x
C=CCN(C/C(=N\O)c1sc(C(=O)OCC)nc1C)c1cccc(Br)c1	2.2	25.7*	6.8	-1.6	-0.1	-1.2	15.3
N#Cc1cccc(NC(=O)CSc2ccc3c4c(cccc24)C(=O)c2ccccc2-3)c1	-2.9	100.1*	23.9	4.3	0.4	-6.9	111.4*
O=C1Nc2cc3c(cc2C1=O)sc1ccccc13	-5.9	-9.9	-0.1	-7.8	-1.0	-5.2	x
O=C(O)CCC(=O)c1ccc(C2CCCCCC2)cc1	0.0	-7.4	-0.9	-5.8	-1.0	0.9	x
COC(=O)C1=C(N)OC2=C(C(=O)CCC2)C1c1ccc2c(c1)OCO2 (configuration not stated)	-3.3	0.3	7.5	12.1	5.5	-1.2	x
CN(Cc1ccccc1)C(=O)OCc1cn(Cc2ccccc2C(F)(F)F)nn1	-4.7	x	x	x	6.1	-1.8	x
Cc1cc(NC(=O)C2CCN(C(=O)c3ccco3)CC2)ccc1Br	-2.2	29.7*	2.9	2.8	1.8	-2.7	1.1
CCOC(=O)c1sc(Nc2nc3c(OC)cccc3s2)nc1C	1.9	25.4*	0.7	-9.5	-0.8	5.9	14.3
Cc1[nH]c2ccccc2c1CC(=O)Nc1ccc(Nc2cccnc2)c(Br)c1	-4.3	27.1*	21.4	-6.2	-0.9	-3.5	15.9
COc1ccc(-n2c(SCC(=O)Nc3ccc(NC(C)=O)cc3)nc3ccccc3c2=O)cc1	-0.2	27.3*	9.6	1.5	-0.5	2.1	3.7
COc1ccc(C(=O)Nc2nc3cc4c(cc3s2)OCO4)c(OC)c1	3.5	31.4*	7.8	-7.9	-2.7	1.5	41.4*
O=C(NCC1CCCO1)c1ccc[nH]1 (configuration not stated)	-0.3	26.9*	10.2	2.9	-0.5	-0.1	-5.0
Cc1ccc(C(=O)c2c3ccccc3[n+]([O-])n2CCC(N)=O)cc1	1.2	10.5	-10.8	-7.1	-1.5	-0.7	x
SMILES	MBD2 inh	ASAP1 GAP inh	ARFGAP1 inh	TCR CD3 inh	LEDGF integ inh	UHRF1 binding	ASAP1 inh confirm
NS(=O)(=O)c1ccc(CCNc2nc3c(-c4cccc(F)c4)nnn3c3ccccc23)cc1	1.2	55.4*	0.2	0.0	0.5	-1.8	87.6*
CC(C)Cn1cnc2c1c(=O)[nH]c(=O)n2Cc1ccccc1	2.8	13.5	-4.3	-3.3	1.3	-0.6	x
O=C(Cn1cc(COc2ccc(Br)cc2)nn1)c1ccc(O)cc1	4.8	-9.2	6.2	0.9	-2.8	9.1	x
COc1cc(NC(=O)c2ccno2)cc(C(=O)Nc2cccc(C(F)(F)F)c2)c1	0.1	-9.5	13.2	2.6	-0.8	4.0	x
Cc1ccc(S(=O)(=O)N(C)[C@H]2C[C@H]3c4cc(-c5ccccc5C)ccc4CCN3C[C@H]2[C@H](C)O)cc1	0.7	x	x	x	-1.8	0.1	x
COc1ccc(-c2csc(NC(=O)c3ccccc3NS(=O)(=O)c3ccc(F)c(F)c3)n2)cc1	-3.0	28.6*	9.7	2.5	-2.8	0.1	23.7
COc1cc2cc(C(=O)N/N=C/c3ccccc3Cl)[nH]c2cc1OC	-9.9	27.6*	5.6	2.4	-0.2	-4.4	53.4*
CCOC(=O)Cn1c(-c2ccccc2)nc2ccccc2c1=O	-3.1	25.6*	4.2	-0.6	-3.4	-2.0	-0.1
Cc1ccc(Cl)c2sc(NC(=O)C3=COCCO3)nc12	0.1	26.8*	7.9	3.6	2.4	-3.0	14.2
O=C(NCCc1ccccc1)OCc1cn(Cc2c(F)cccc2F)nn1	-1.1	x	x	x	-2.6	1.7	x
S=c1[nH]nc(Cc2cccs2)n1-c1ccccc1Cl	1.1	25.8*	-1.5	-3.3	-1.0	0.2	6.2
Cc1cc(C)n(/N=C/c2ccco2)c(=O)c1C#N	-2.8	24.9*	2.0	-4.8	-2.1	8.3	0.4
Cc1occc1-c1nnc(SCC(=O)NCc2cccs2)n1-c1ccc(F)cc1	-0.9	26.3*	-3.6	-3.9	3.8	-2.2	5.7
COCCNC(=O)C1(C)CCCN(CCC(=O)c2ccc(Br)cc2)C1 (configuration not stated)	0.0	-5.7	-3.6	2.8	-3.4	-2.6	x
Cn1c(=O)cc(OCCCC(=O)Nc2cc(-c3cn[nH]c3)ccn2)c2ccccc21	-5.3	x	x	x	2.7	-2.4	x
Cc1nn2c(-c3cccc(NC(=O)CSc4nc5ccccc5o4)c3)nnc2c2ccccc12	-1.3	1.2	17.1	4.6	0.9	-3.0	x
Cn1c(=O)c(=O)n(C)c2cc(S(=O)(=O)CCC(=O)Nc3c(F)c(F)c(F)c(F)c3F)ccc21	-3.0	3.7	-5.7	2.2	-0.7	0.1	x
O=C(COC(=O)c1cnccn1)NC1CCCc2ccccc21 (configuration not stated)	-0.1	47.8*	-5.7	-5.5	2.7	-1.7	3.6
